Not all results are given here.
HKDC1 activator = HKDC1 (human) hexokinase activation | activity change, negative = activation, % at 20 µM | 340,000 tested, 0.056% active | recombinant HKDC1, G6PDH/diaphorase resazurin fluorescence; stronger effect = lower value;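 active = activation of 40% or more at 20 µM, a change of -40% or lower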
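System: in-house human HKDC1 enzyme, G6PDH and diaphorase coupling enzymes; Quantity: 5 µg/mL HKDC1 final; Buffer or medium: Tris/MgCl2 buffer, pH 8.0; Dosing: single compound dose of 20 µM, 1% DMSO final; Times: 90 min reaction at room temperature, dark; Detection: coupled resazurin-to-resorufin fluorescence, Ex 525/Em 613 nm.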
Starred values were filed as active, the others as inactive.

SMILES	HKDC1 activator
COc1ccc(-c2oc(NC(=O)CCl)c(C#N)c2-c2ccc(OC)cc2)cc1	46
N=C1/C(=C/c2coc3ccccc3c2=O)C(=O)N=C2SC(c3ccco3)=NN12	38
CCOc1ccc(CCNC(=O)c2ccc3c(=O)[nH]c4c(C(=O)NC(C)C)sc(=S)n4c3c2)cc1	41
Cc1nc2c(O)c3c(c(O)c2nc1C)C1C=CC3CC1	82
COC(=O)CCC(=O)OC1(C)C(=O)C2=CN(CC3CC3)C(c3ccc(OC)cc3)=CC2=C(Br)C1=O (configuration not stated)	37
COc1cc([N+](=O)[O-])ccc1-c1ccc(/C=C2\C(=O)ON=C2c2ccccc2)o1	44
O=C1C=CC(=O)C(C2=C3C(=O)N(CCc4ccccc4)CC(=O)N3CCC2)=C1	63
COc1ccc(-n2cccc2/C=C2\C(=N)N3N=C(c4ccco4)SC3=NC2=O)cc1	35
COC(=O)c1cc(C)nc2c1C(=O)C(=O)C=C2N1CCOCC1	68
Cc1nc2c(c(=O)c3ccccc3n2C)c(=O)n1-c1ccc(F)cc1	51
CC1=NOC(=O)/C1=C\c1ccc(-c2ccc(Cl)cc2Cl)o1	54
CC(=O)N1CCN(C2c3cccc4cccc(c34)C2NS(=O)(=O)c2ccccc2)CC1 (configuration not stated)	-49*
Cc1cc(C)nc(Nc2n[nH]c(-c3ccc(C(C)(C)C)cc3)n2)n1	-51*
N#CC1(NC(=O)COC(=O)c2cc(O)c3ccccc3c2O)CCCCC1	50
O=S(=O)(c1cccc(COc2ccc(Cl)cc2Cl)c1)N1CCOCC1	39
Cc1ccc(S(=O)(=O)/N=C2/C=C(Sc3ncn[nH]3)C(=O)c3ccccc32)cc1	69
COP(=O)(OC)c1ccc(NCc2cc(O)ccc2O)cc1	43
CC(C)Nc1nnc(SCC(=O)Nc2ccc3c(c2)C(=O)c2ccccc2C3=O)s1	43
Fc1ccccc1N=C1NN=C(c2ccccc2)CS1	-82*
O=C1C=CC(=O)c2c(O)c(CO)c(CO)c(O)c21	49
COc1cc(NS(=O)(=O)c2ccc(NC(=O)c3ccc(F)cc3)cc2)ncn1	-59*
Fc1ccc(N=C2NN=C(c3cc(F)ccc3F)CS2)cc1	-218*
COc1ccccc1/C=C\C(=O)NCC(=O)N/N=C/c1ccc(O)cc1O	-41*
N=C1/C(=C\c2ccc(-c3ccc(C(=O)O)cc3)o2)C(=O)N=C2SC=C(c3ccccc3)N12	40
O=C(O)c1ccc(-c2ccc(/C=c3/sc4nc5ccccc5n4c3=O)o2)cc1Cl	45
SMILES	HKDC1 activator
CCOC(=O)C1=C(Cc2ccc(F)cc2)C(=O)c2ccccc2C1=O	73
Cc1ccccc1Nc1nc(N)nc(CSc2nnc3sc4ccccc4n23)n1	36
O=C1OC(c2ccc3ccccc3c2O)(c2ccc3ccccc3c2O)c2ccccc21	36
COc1ccccc1N(CC(=O)N/N=C/c1c(O)ccc2ccccc12)S(C)(=O)=O	-40*
O=C1NC(=S)S/C1=C\c1ccc(SCc2ccco2)o1	51
O=C(O)c1cc(O)c2c(c1)C(=O)c1cccc(O)c1C2=O	40
N#CC(C#N)=c1ccc2c(c1)N1C3=C(CCCC3)CC3CCCCC31N=2 (configuration not stated)	39
C[n+]1c(-c2ccccc2)cc2c(=Cc3ccccc3)c3ccccc3n21	42
O=C(CNC(=O)c1cccs1)N/N=C/c1ccc(O)cc1O	-46*
COc1ccc(N2CCN(C(=O)CSc3nnc4c(C)cc5c(C)cc(C)cc5n34)CC2)cc1	43
Cc1nc2sc3c(NCc4ccco4)ncnc3c2c2c1COC(C)(C)C2	35
CN1CCN(C2=C(Cl)C(=O)C(c3cnc(N4CCCCC4)s3)=C(Cl)C2=O)CC1	55
O=C1C(N2CCOCC2)=C(n2nnc3ccccc32)C(=O)c2ccccc21	43
CN(C)CC1CCC/C(=C\c2ccc(OC(=O)c3ccc(Cl)cc3)cc2)C1=O (configuration not stated)	37
Cc1ccc(/C=C/C(=O)c2ccc([N+](=O)[O-])o2)cc1	46
COc1ccc(CN2CCn3nc(C(=O)NC(C)C)cc3C2=O)cc1	-75*
CCN1CCN(c2cc3c(nn2)Oc2ccccc2N3C)CC1	-44*
NC1=CC(=O)C(=O)c2ccccc21	49
O=C1C=C(Nc2ccc(F)cc2)c2ccccc2C1=O	42
O=C1CSC(=S)N1N=Cc1ccccc1O	-42*
Cc1nc([N+](=O)[O-])c(Br)n1CC(=O)c1ccc2ccccc2c1	46
O=NNc1nc2ccccc2n1Cc1ccccc1	-40*
Cc1onc(-c2ccccc2)c1C(=O)NNC(=S)NC(=O)c1ccc(Br)cc1	-51*
O=C(/C=C/c1ccc(Cl)cc1)c1ccc([N+](=O)[O-])o1	54
Cc1ccc(C(=O)c2coc3c2C(=O)C(=O)c2ccccc2-3)cc1	57
SMILES	HKDC1 activator
Cc1cc(NC(=S)NC(=O)c2ccccc2)ccc1-c1cc2ccccc2oc1=O	-47*
COc1cc2c(cc1OC)C(c1cc(Br)ccc1F)N(C(=O)CCl)CC2 (configuration not stated)	38
c1ccc(Nc2cc(Nc3ccccc3)[nH]n2)cc1	-47*
CCc1ccc2c(c1)C(NC(C)=O)C(=O)N2CCN1CCOCC1 (configuration not stated)	80
Fc1ccc(F)c(C2=NNC(=Nc3ccccc3F)SC2)c1	-143*
CC1=NOC(=O)/C1=C\c1ccc(-c2ccc(Br)cc2)o1	42
CC(=O)C1=C(c2ccc(Br)cc2)C(=O)c2ccccc2C1=O	83
COC(=O)c1cc(=O)n(Cc2ccc(OC)cc2)c(=NCc2ccc(OC)cc2)s1	-43*
COc1ccc(S(=O)(=O)/N=C2\C=C(Nc3ccc(O)cc3)C(=O)c3ccccc32)cc1	42
O=c1[nH][nH]c2c(N=Cc3ccccc3O)ccc(F)c12	38
O=C(N/N=C/c1ccccc1OC(=O)c1ccc2c(c1)OCO2)c1ccccc1	-48*
CCN(CC)c1ccc(C(=C2C=CC(=[N+](CC)CC)C=C2)c2ccc(N(CC)CC)cc2)cc1	54
Cc1ccc(C(=O)/C=C/c2cc(Br)cc(Br)c2O)o1	36
CC(=O)Nc1ccc(NC2=C/C(=N/S(=O)(=O)c3cccs3)c3ccccc3C2=O)cc1	44
COc1ccc2[nH]c(=O)c(CN(C3CCCCC3)C(c3nnnn3Cc3ccco3)C(C)C)cc2c1 (configuration not stated)	37
COc1ccc(C2=CC3=C(Br)C(=O)C(C)(OC(=O)c4ccco4)C(=O)C3=CO2)cc1 (configuration not stated)	42
Cc1ccc(C(=O)c2c(C)oc3c2C(=O)C(=O)c2ccccc2-3)cc1	48
O=C(N/N=C/c1ccc(O)cc1O)c1ccc(CN2C(=O)c3cccc4cccc2c34)cc1	-41*
Cc1sc(-c2ccccn2)nc1OC(=O)c1ccc(F)cc1F	-50*
O=C1C(=C(I)I)c2ccccc2-c2ccccc21	61
CCN(CC)S(=O)(=O)c1cccc(C(=O)N/N=C(\C)c2ccc(O)cc2O)c1	-43*
CCOC(=O)c1ccc(N=C2C(=S)N(c3ccc(C(=O)OCC)cc3)C(=N)N2/N=C/c2ccccc2)cc1	-136*
C[n+]1c(-c2ccccc2)cc2c(=Cc3ccc([N+](=O)[O-])cc3)c3ccccc3n21	36
CCCCC[C@H](O)/C=C/[C@@H]1[C@@H](C/C=C\CCCC(=O)OC)[C@@H](O)C[C@H]1O	77
O=C(c1c[nH]c(C(=O)C(Cl)(Cl)Cl)c1)c1c(F)cccc1F	38
COC(=O)c1c(NC(C)=O)sc(Cc2ccccc2)c1C	-77*

Screens from PubChem.
